# Measured values: ChEMBL document CHEMBL1150058, “Gigantetronenin and gigantrionenin: novel cytotoxic acetogenins from Goniothalamus giganteus” (J Nat Prod, 1992)
# How the values were obtained:
# MCF7 = experiment: Cytotoxicity against human MCF7 cells; format: functional; conditions: read-out: ED50 (the source's name)
# Method in brief: (§1)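 Cultured human tumour lines (A-549 lung carcinoma, MCF-7 breast carcinoma, HT-29 colon adenocarcinoma) were tested at the Purdue Cell Culture Laboratory by standard protocols, with adriamycin as positive control.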
# A549 = experiment: Cytotoxicity against human A549 cells; format: functional; conditions: for EC50: Homo sapiens, A549, read-out: ED50 (the source's name); method in brief: as §1
# HT-29 = experiment: Cytotoxicity against human HT-29 cells; format: functional; conditions: read-out: ED50 (the source's name); method in brief: as §1
# [1] = Toxicity in brine shrimp; format: organism-based; conditions: artemia, in vivo
SMILES,EC50 (MCF7),EC50 (A549),EC50 (HT-29),LC50 [1],ED50 (A549)
CCCCCCCCCCCC/C=C\CC[C@@H](OC(C)=O)[C@@H](CC[C@H](OC(C)=O)[C@@H]1CC[C@@H](CCCCCCCC2=CC(C)OC2=O)O1)OC(C)=O (stereo not given in full),24.9 µg/mL,0.359 µg/mL,0.0667 µg/mL,–,–
CCCCCCCCCCCC[C@@H](OC(C)=O)[C@H]1CC[C@H]([C@@H](CCCCCC[C@H](CCCCC[C@H](CC2=C[C@H](C)OC2=O)OC(C)=O)OC(C)=O)OC(C)=O)O1,90.4 µg/mL,0.17 µg/mL,14.9 µg/mL,–,–
CCCCCCCCCCCC/C=C\CC[C@@H](OC(C)=O)[C@@H](CC[C@H](OC(C)=O)[C@@H]1CC[C@@H](CCCCCC(CC2=CC(C)OC2=O)OC(C)=O)O1)OC(C)=O (stereo not given in full),5.97 µg/mL,0.96 µg/mL,1.6 µg/mL,–,–
CCCCCCCCCCCC[C@H](O)[C@@H]1CC[C@@H]([C@@H](O)CCCCCCC(O)CCCCC[C@@H](O)CC2=C[C@H](C)OC2=O)O1 (stereo not given in full) [ANNOMONTACIN],–,–,–,12.5 µg/mL,–
CCCCCCCCCCCC/C=C\CC[C@@H](O)[C@H](O)CC[C@H](O)[C@@H]1CC[C@@H](CCCCCCCC2=C[C@H](C)OC2=O)O1 [GIGANTRIONENIN],8.06 µg/mL,0.00394 µg/mL,0.00292 µg/mL,13.9 µg/mL,–
COc1cccc2c1C(=O)c1c(O)c3c(c(O)c1C2=O)C[C@@](O)(C(=O)CO)C[C@@H]3O[C@H]1C[C@H](N)[C@H](O)[C@H](C)O1 [DOXORUBICIN],0.0108 µg/mL,–,0.00483 µg/mL,8 µg/mL,2.37 ×10⁻⁴ ug/ml
CCCCCCCCCCCCCCC(O)C(O)CC[C@H](O)[C@H]1CC[C@H](CCCCC[C@@H](O)CC2=C[C@H](C)OC2=O)O1 (stereo not given in full) [GIGANTETRONENIN],–,0.00471 µg/mL,–,9.4 µg/mL,–
